In the library only some 1.7% were active in any assay of this set; here they are far more common.
PREPL inh: PREPL enzyme inhibitors, primary screen, biochemical, fluorescence polarization; Prolyl endopeptidase-like (Homo sapiens), Q4J6C6; recombinant PREPL, fluorescence polarization activity-based probe; inhibition, % at 5.96 µM; actives 0.68% (n = 320,000); AID 2751, 2010; in the data active means inhibition above about 43%
Apaf1 inhib: inhibitors of human Apaf-1 apoptosome, primary screen, biochemical, DEVD-Rh110 fluorescence, uHTS; Apoptotic protease-activating factor 1 (Homo sapiens), O14727; reconstituted apoptosome caspase-3 activity; inhibition, % at 20 µM; actives 0.71% (n = 330,000); active means inhibition of at least 40% at 20 µM
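System: reconstituted apoptosome with Apaf-1, cytochrome c, caspase-9, procaspase-3, dATP; Signal: Rh110 fluorescence intensity; Schedule: 30 min compound preincubation, 50 min activation, room temperature; Reagent: cytochrome c trigger plus (Z-DEVD)2-Rh110 caspase-3 substrate.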
ZTA DNA inh: counter-screen for EBNA-1 inhibitors: inhibitors of Epstein-Barr virus ZTA. actives 0.15% (n = 320,000). ZTA-DNA binding, fluorescence polarization. inhibition, % at 11 µM. AID 2234. P03206; in the data active means inhibition above about 33%
Target sequence (P03206 whole entry, looked up): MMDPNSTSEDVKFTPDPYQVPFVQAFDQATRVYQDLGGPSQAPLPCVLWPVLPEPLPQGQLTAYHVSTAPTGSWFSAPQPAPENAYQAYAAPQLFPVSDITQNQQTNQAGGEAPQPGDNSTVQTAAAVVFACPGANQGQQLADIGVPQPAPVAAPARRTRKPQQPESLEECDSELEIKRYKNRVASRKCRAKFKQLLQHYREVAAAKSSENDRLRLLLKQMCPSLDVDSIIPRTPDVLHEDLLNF
EBNA-1 inh: EBNA-1 DNA-binding inhibitors, primary screen, biochemical, fluorescence polarization | inhibition, % at 14.8 µM | actives 0.34% (n = 300,000) | AID 1950, 2009; in the data active means inhibition above about 28%
UBC13 polyUb: UBC13 polyubiquitin chain formation inhibitors, primary screen, biochemical, TR-FRET, uHTS | AID 485273, 2010 | inhibition, % at 20 µM | actives 0.47% (n = 330,000) | Ubiquitin-conjugating enzyme E2 N (Homo sapiens), P61088; in the data active means inhibition above about 45%, passing the limit was not always enough
Target sequence (P61088 whole entry, looked up): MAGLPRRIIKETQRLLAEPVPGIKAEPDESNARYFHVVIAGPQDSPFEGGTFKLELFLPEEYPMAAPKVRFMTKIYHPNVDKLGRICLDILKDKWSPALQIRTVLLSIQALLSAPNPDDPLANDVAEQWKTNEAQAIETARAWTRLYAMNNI
EBNA-1 inh conf: EBNA-1 DNA-binding inhibitors, retest, confirmation, biochemical, fluorescence polarization, triplicate. actives 35% (n = 830). inhibition, % at 14.8 µM. Recombinant EBNA-1 DBD, Cy5-DNA fluorescence polarization. shares compounds with EBNA-1 inh;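 active means mean inhibition across replicates above a set limit taken from the earlier primary screen, cut at about 28% in these data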
ZTA DNA inh trip: EBV Zta DNA binding inhibitors, counter-screen for EBNA-1 inhibitor project, biochemical, fluorescence polarization, triplicate; inhibition, % at 11.1 µM; shares compounds with EBNA-1 inh; 830 tested, under 10 active; Zta-ZRE DNA binding, Cy5 fluorescence polarization; AID 2328, 2010;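 active means mean inhibition over triplicates above a set limit taken from the primary EBNA-1 screen, cut at about 37% in these data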;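 further: purified full length Zta protein with Cy5 labeled ZRE DNA probe; inhibitors lower polarization by freeing the labeled DNA probe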
Hits are given with their value; n = inactive; x = no result given; + = active, no number.

SMILES	PREPL inh	Apaf1 inhib	ZTA DNA inh	EBNA-1 inh	UBC13 polyUb	EBNA-1 inh conf	ZTA DNA inh trip
Cc1ccccc1C(=O)Nc1nc2c(C)csc2c(=O)s1	n	n	n	55	n	n	n
Nc1c(C(=O)Nc2ccc3c(c2)OCCO3)nnn1Cc1cccc(F)c1	n	n	n	35	n	87	n
COc1cc(NC(=O)c2ccccc2)c(OC)cc1NC(=O)Cc1ccc(F)cc1	n	n	n	n	n	x	x
CCCCN1C(=O)C2C3C=CC(C2C1=O)C1C2C(=O)N(CCCC)C(=O)C2C31 (stereo not given)	n	n	n	n	n	x	x
COc1cc(NC(=O)C2Cc3ccccc3CN2S(C)(=O)=O)cc(OC)c1 (stereo not given)	n	n	n	38	n	n	n
O=C(Nc1cccc(-c2cnc3ccccc3n2)c1)c1ccccc1	n	n	n	40	n	n	n
CC(C)(C)c1ccc(S(=O)(=O)NCC(=O)Nc2ccc(-c3nc4ccccc4s3)cc2)cc1	n	n	n	n	n	x	x
CCc1cc(C(=O)N(CC(C)C)c2c(N)n(Cc3ccccc3)c(=O)[nH]c2=O)sc1C	n	n	n	33	n	n	n
COc1cc(NC(=O)c2ccccc2)c(OC)cc1NC(=O)Cc1ccc(Br)cc1	n	n	n	36	n	50	n
O=[N+]([O-])c1ccc(O)c(/C=N/Nc2ccc(Cl)nn2)c1	n	n	n	n	n	x	x
CN1CCc2c(sc(NC(=O)CS(=O)(=O)c3ccccc3)c2C(N)=O)C1	n	n	n	n	n	x	x
CN(C)c1ccc(/C=C(\C#N)C(=O)NCc2ccco2)cc1	n	n	n	44	n	69	n
CCOC(=O)C1CCN(Cc2ccc(Cl)c(Cl)c2)CC1	n	n	n	46	n	n	n
COC(=O)c1cn(NC(=O)/C=C/c2cc(OC)ccc2OC)c(=O)c2ccccc12	n	n	n	42	n	n	n
CCOC(=O)C1NN=C(C(=O)c2ccccc2)C1c1ccc(OC)cc1 (stereo not given)	n	n	n	n	n	x	x
Cc1nc2ccc(NC(=O)N3CCCCC3)cc2nc1C	n	n	n	n	n	x	x
CN(Cc1c(F)cccc1Cl)C(=O)c1cc2ccccc2o1	n	n	n	n	n	x	x
CC[n+]1ccc(/C=C/c2c[nH]c3ccccc23)cc1	n	n	n	42	n	n	n
Cc1ccc(-c2nnc(NCc3nc4ccccc4[nH]3)c3ccccc23)cc1S(=O)(=O)N(C)C	n	n	n	93	n	37	n
COc1ccc2oc(C(=O)OCC(=O)Nc3ccc(NC(C)=O)cc3)c(C)c2c1	n	n	n	120	n	167	n
CC(=O)N1N=C(c2ccc(NS(C)(=O)=O)cc2)CC1c1ccc2nccnc2c1 (stereo not given)	n	n	n	n	n	x	x
CC(=O)Nc1ccc(C(=O)N2CCc3cc4c(cc3C2C)OCCCO4)cc1 (stereo not given)	n	n	n	n	n	x	x
Cc1csc(SCC(=O)NCc2ccc3c(c2)OCO3)n1	n	n	n	n	n	x	x
Nc1ncnc2oc(-c3ccco3)c(-c3ccco3)c12	n	n	n	n	61	x	x
Brc1cnc(N2CCCCC2)nc1N1CCOCC1	n	n	n	n	n	x	x
SMILES	PREPL inh	Apaf1 inhib	ZTA DNA inh	EBNA-1 inh	UBC13 polyUb	EBNA-1 inh conf	ZTA DNA inh trip
O=C(O)C1CCN(C(=O)c2ccccc2Cl)CC1	n	n	n	n	n	x	x
CCCCOc1ccc(Br)cc1/C(C)=N/NC1=NCCN1	n	n	n	n	n	x	x
COc1ccc(NC(=O)COC(=O)CCCOc2ccc(Cl)cc2Cl)cc1	n	n	n	n	n	x	x
CCCNC(=O)c1ccc(N2CCC3(CC2)CC(c2ccccc2)=NO3)c([N+](=O)[O-])c1	n	n	n	n	n	x	x
Cc1nc(SCC(=O)NC2CC2)c2c(C)c(C)sc2n1	n	n	n	n	n	x	x
COc1ccc(NC(=O)COC(=O)c2ccc(OCc3ccccc3Cl)c(OC)c2)c(OC)c1	n	n	n	32	n	n	n
CCOc1ccc(NC(=O)CCC(=O)NNC(=O)COc2ccc(C)cc2Br)cc1	n	n	n	51	n	99	n
O=C1c2c(O)cccc2Cc2cccc(O)c21	n	n	n	31	n	n	n
O=C(c1cccc(-c2ccc(O)cc2)c1)N1CCN(c2ccc(F)cc2)CC1	n	n	n	40	n	n	n
COc1ccc(Nc2nnc(SCC(=O)N3CC(=O)Nc4ccccc43)s2)cc1	n	n	n	n	n	x	x
CCOc1ccc(NC(=O)CCC(=O)NNC(=O)COc2ccc(C)cc2)cc1	n	n	n	n	n	x	x
CC(C)Cn1c(N)c(C(=O)CSc2ccc3c(c2)OCCO3)c(=O)n(C)c1=O	n	n	n	54	n	47	n
Cc1nc(N)sc1C(=O)N/N=C/c1ccccc1[N+](=O)[O-]	n	n	n	n	95	x	x
O=C(Nc1cccc(C(=O)Nc2ccc(Br)cc2)c1)c1ccccc1	n	n	n	33	n	n	n
C#CCOCCOCCOCCNc1nc(N2CCN(C(=O)[C@H](CCCCN)n3cc([C@@H](N)C(C)CC)nn3)CC2)nc(N2CCN(C(=O)[C@H](CCCCN)n3cc([C@@H](N)CO)nn3)CC2)n1 (stereo not given in full)	n	n	n	n	46.3	x	x
COc1cc2c(cc1OC)C(C)N(C(=O)c1cccs1)CC2 (stereo not given)	n	n	n	n	n	x	x
CC(=O)c1ccc(NC(=S)NC(=O)Cc2ccc(Cl)cc2)cc1	n	n	n	31	n	43	n
C=CCN1C=C2C(=O)C(C)(OC(=O)C3CCCC3)C(=O)C=C2C=C1c1ccsc1 (stereo not given)	n	n	n	n	n	x	x
COc1ccc(-n2cnc3cc(C(=O)NCCN4CCOCC4)ccc32)cc1	n	n	n	n	n	x	x
COc1ccc(CCN=Cc2c(C)[nH]n(-c3ccc([N+](=O)[O-])cc3)c2=O)cc1OC	n	n	n	n	n	x	x
COc1ccc2nc(NC(=O)CSc3nnc(N)s3)sc2c1	n	n	n	37	n	x	x
CC1=NN(c2ccc(Br)cc2)C(=O)/C1=C/c1ccc(-c2ccccc2C(=O)O)o1	n	78	n	n	n	x	x
CCCNC(=O)c1ccc(N2CCC3(CC2)CC(c2ccccc2)=NO3)c(N)c1	n	n	n	51	n	n	n
Nc1c(C(=O)NC2CC2)sc2nc3c(c(-c4ccco4)c12)CC/C3=C/c1ccco1	n	x	n	46	x	n	n
Nc1c(C(=O)NCc2ccc3c(c2)OCO3)nnn1Cc1cccc(F)c1	n	n	n	76	n	29	n

Bioassay records from PubChem.
